Values after ≈ are worked out from the molar mass of the structure shown. Active and inactive are the calls of the source. The rule behind the calls is not given here.
System: not listed separately
Assay: Solubility in water
Assay type: physicochemical
Conditions: not given

solubility	Compound
> 500 µg/mL	COc1cc(N(C)C(=O)c2ccc(-c3ccccc3)cc2)ccc1OCCN(C(C)C)C(C)C

Target: T1, Melanin-concentrating hormone receptor 1 (Homo sapiens, UniProt Q99705)
Assay: Antagonist activity at human MCHR1 expressed in HEK293 cells assessed as inhibition of MCH-stimulated calcium mobilization
Assay type: functional, cell-based
Conditions: not given
Summary of the method: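 Stably transfected HEK293 cells re-seeded on poly-D-lysine and grown 24 h, loaded with fluorescent indicator in assay buffer plus probenecid, washed, then exposed to compound for 30 min. FLIPR readings taken before and after an EC80 concentration of MCH. Apparent pKb fitted to the MCH response with a 4-parameter logistic equation.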

T1 sequence (Q99705 whole entry): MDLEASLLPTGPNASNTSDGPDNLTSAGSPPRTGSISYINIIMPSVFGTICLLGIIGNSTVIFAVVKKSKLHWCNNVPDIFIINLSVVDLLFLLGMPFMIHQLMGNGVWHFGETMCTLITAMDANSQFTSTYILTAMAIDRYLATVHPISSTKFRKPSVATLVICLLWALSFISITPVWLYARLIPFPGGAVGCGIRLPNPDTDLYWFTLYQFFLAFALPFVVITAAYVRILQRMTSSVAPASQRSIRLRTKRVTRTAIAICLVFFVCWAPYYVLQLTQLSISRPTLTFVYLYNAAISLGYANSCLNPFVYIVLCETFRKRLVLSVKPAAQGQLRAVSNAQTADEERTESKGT

pKb	Compound
7.5	COc1cc(NC(=O)c2ccc(-c3ccccc3)cc2)ccc1OCCN(C(C)C)C(C)C

System: not listed separately
Assay: Clearance in rat at 0.3 mg/kg/hr, iv
Assay type: ADME, organism-based
Design: route intravenous
Conditions: in vivo
Summary of the method: (§1)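 Rats given compound dissolved in 2% (v/v) DMSO in 5% (w/v) aqueous dextrose by constant iv infusion over 12 h, target 0.3 mg free base/kg/h, for steady-state brain:blood measurement. Blood clearance is the initial elimination rate from blood per unit body mass after this iv dosing.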

clearance	Compound
67 mL/min/kg	COc1cc(NC(=O)c2ccc(-c3ccccc3)cc2)ccc1OCCN(C(C)C)C(C)C
57 mL/min/kg	COc1cc(N(C)C(=O)c2ccc(-c3ccccc3)cc2)ccc1OCCN1CCCC1
51 mL/min/kg	CCN(CC)CCOc1ccc(N(C)C(=O)c2ccc(-c3ccccc3)cc2)cc1OC
16 mL/min/kg	CCN(CC)CCOc1ccc(N(C)C(=O)c2ccc(-c3ccc(C(F)(F)F)cc3)cc2)cc1OC

System: not listed separately
Assay: Ratio of drug level in brain against blood in rat 0.3 mg/kg/hr, iv
Assay type: ADME, organism-based
Design: route intravenous
Conditions: read-out: BBR
Summary of the method: as §1

Kp	Compound
2.7	COc1cc(NC(=O)c2ccc(-c3ccccc3)cc2)ccc1OCCN(C(C)C)C(C)C
0.1	COc1cc(N(C)C(=O)c2ccc(-c3ccccc3)cc2)ccc1OCCN1CCCC1
0.1	CCN(CC)CCOc1ccc(N(C)C(=O)c2ccc(-c3ccccc3)cc2)cc1OC
1	CCN(CC)CCOc1ccc(N(C)C(=O)c2ccc(-c3ccc(C(F)(F)F)cc3)cc2)cc1OC

Target: Melanin-concentrating hormone receptor (Homo sapiens) (UniProt Q969V1+Q99705)
Assay: Antagonizing effect on MCH-stimulated CRF release in rat hypothalamus
Assay type: functional, tissue-based
Conditions: target entry is the homologue from another species

Sequence of Melanin-concentrating hormone receptor (Homo sapiens) (Q969V1 whole entry, looked up): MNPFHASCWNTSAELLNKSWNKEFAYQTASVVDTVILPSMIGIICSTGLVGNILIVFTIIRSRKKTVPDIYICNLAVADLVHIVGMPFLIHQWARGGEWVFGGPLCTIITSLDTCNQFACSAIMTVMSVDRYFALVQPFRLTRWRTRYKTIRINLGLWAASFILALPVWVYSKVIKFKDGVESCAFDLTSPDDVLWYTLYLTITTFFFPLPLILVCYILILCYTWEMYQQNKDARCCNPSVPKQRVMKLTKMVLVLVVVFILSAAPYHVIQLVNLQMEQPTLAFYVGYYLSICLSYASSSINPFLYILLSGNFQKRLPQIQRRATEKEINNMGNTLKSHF
Sequence of Melanin-concentrating hormone receptor (Homo sapiens) (Q99705 whole entry, looked up): as the sequence (Q99705 whole entry) above

Activity	Compound
Active	CCN(CC)CCOc1ccc(N(C)C(=O)c2ccc(-c3ccc(C(F)(F)F)cc3)cc2)cc1OC

Target: T2, 5-hydroxytryptamine receptor 2C (Homo sapiens, UniProt P28335)
T2 sequence (P28335 whole entry): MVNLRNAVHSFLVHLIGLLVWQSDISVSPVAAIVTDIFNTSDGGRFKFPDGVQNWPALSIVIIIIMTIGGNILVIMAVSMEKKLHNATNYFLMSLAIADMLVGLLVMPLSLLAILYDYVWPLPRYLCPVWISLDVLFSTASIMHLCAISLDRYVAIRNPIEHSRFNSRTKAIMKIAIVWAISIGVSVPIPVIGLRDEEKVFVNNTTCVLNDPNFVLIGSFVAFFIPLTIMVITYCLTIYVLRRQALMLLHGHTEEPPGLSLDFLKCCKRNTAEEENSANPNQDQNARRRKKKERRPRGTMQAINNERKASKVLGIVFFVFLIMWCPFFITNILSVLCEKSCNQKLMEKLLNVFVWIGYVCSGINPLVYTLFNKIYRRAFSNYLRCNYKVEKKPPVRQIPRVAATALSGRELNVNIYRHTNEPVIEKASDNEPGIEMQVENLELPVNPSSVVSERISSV
Assay: Binding affinity to 5HT2C receptor
Conditions: not given

Ki	Compound
158 nM	COc1cc(NC(=O)c2ccc(-c3ccccc3)cc2)ccc1OCCN(C(C)C)C(C)C

System: not listed separately
Assay: Oral bioavailability in Sprague-Dawley rat
Assay type: ADME, organism-based
Conditions: in vivo
Summary of the method: (§2)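 Cannulated Sprague-Dawley rats (n ≥ 3), crossover over two study days: iv infusion of buffered compound at 10 mL/kg/h, target 1.0 mg pfb/kg, blood sampled up to 24 h. After ≥2 days recovery, oral gavage of a suspension in aq methylcellulose (1.5 mg pfb/mL, 2 mL/kg), target 3 mg pfb/kg, blood sampled pre-dose and up to 27 h.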

bioavailability	Compound
30%	CCN(CC)CCOc1ccc(N(C)C(=O)c2ccc(-c3ccc(C(F)(F)F)cc3)cc2)cc1OC

System: not listed separately
Assay: Solubility in artificial cerebrospinal fluid
Assay type: physicochemical
Conditions: not given

solubility	Compound
> 500 µg/mL	COc1cc(N(C)C(=O)c2ccc(-c3ccccc3)cc2)ccc1OCCN(C(C)C)C(C)C

System: not listed separately
Assay: Solubility of the compound
Assay type: physicochemical
Conditions: not given

solubility	Compound
4 µg/mL (≈ 8.96 µM)	COc1cc(NC(=O)c2ccc(-c3ccccc3)cc2)ccc1OCCN(C(C)C)C(C)C

System: Liver microsomes
Assay: Intrinsic clearance in rat liver microsome
Assay type: ADME
Conditions: not given
Summary of the method: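 Rat liver microsomes at 0.5 mg/mL protein, starting compound 0.5 µM. Compound loss followed as a concentration-time profile. First-order rate constant K taken from the profile; CLi = K·V, scaled and given in mL/min/g liver.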

CL	Compound
2 mL/min/g	COc1cc(NC(=O)c2ccc(-c3ccccc3)cc2)ccc1OCCN1CCCC1
9 mL/min/g	COc1cc(NC(=O)c2ccc(-c3ccccc3)cc2)ccc1OCCN(C(C)C)C(C)C
2 mL/min/g	COc1cc(N(C)C(=O)c2ccc(-c3ccccc3)cc2)ccc1OCCN1CCCC1
19 mL/min/g	COc1cc(N(C)C(=O)c2ccc(-c3ccccc3)cc2)ccc1OCCN(C(C)C)C(C)C
4 mL/min/g	CCN(CC)CCOc1ccc(NC(=O)c2ccc(-c3ccccc3)cc2)cc1OC
5 mL/min/g	CCN(CC)CCOc1ccc(N(C)C(=O)c2ccc(-c3ccccc3)cc2)cc1OC
4 mL/min/g	CCN(CC)CCOc1ccc(N(C)C(=O)c2ccc(-c3ccc(C(F)(F)F)cc3)cc2)cc1OC

Target: T1, Melanin-concentrating hormone receptor 1
Assay: Displacement of radiolabeled iodo-MCH from human MCHR1 expressed in HEK293 cells
Assay type: cell-based
Conditions: not given

Ki	Compound
25.1 nM	COc1cc(NC(=O)c2ccc(C3CCCCC3)cc2)ccc1OCCN(C(C)C)C(C)C
> 10000 nM	COc1cc(NC(=O)c2ccccc2)ccc1OCCN(C(C)C)C(C)C
63.1 nM	CC(C)N(CCOc1ccc(NC(=O)c2ccc(-c3ccccc3)cc2)cc1)C(C)C
39.8 nM	COc1cc(NC(=O)c2ccc(-c3ccccc3)cc2)ccc1OCCN1CCCCC1
158 nM	COc1cc(NC(=O)c2ccc(-c3ccccc3)c(C)c2)ccc1OCCN(C(C)C)C(C)C
25.1 nM	Cc1cc(OCCN(C(C)C)C(C)C)ccc1NC(=O)c1ccc(-c2ccccc2)cc1
398 nM	CC(C)N(CCOc1ccc(NC(=O)c2ccc(-c3ccccc3)cc2)cc1F)C(C)C
251 nM	CCN(CC)CCOc1ccc(N(CC)C(=O)c2ccc(-c3ccccc3)cc2)cc1OC
126 nM	COc1cc(NC(=O)c2ccc(-c3ccccc3)cc2C)ccc1OCCN(C(C)C)C(C)C
31.6 nM	CCN(CC)CCOc1ccc(NC(=O)c2ccc(-c3ccccc3)cc2)cc1C(C)=O
31.6 nM	COc1cc(NC(=O)c2ccc(-c3ccccc3)cc2)ccc1OCCN1CCCC1
79.4 nM	COc1cc(NC(=O)c2ccc(-c3ccc(C(F)(F)F)cc3)cc2)ccc1OCCN(C(C)C)C(C)C
100 nM	COc1cc(N(C)C(=O)c2ccc(C3CCCCC3)cc2)ccc1OCCN(C(C)C)C(C)C
> 10000 nM	COc1cc(NC(=O)c2ccc(C(C)(C)C)cc2)ccc1OCCN(C(C)C)C(C)C
50.1 nM	COc1cc(NC(=O)c2ccc(-c3ccccc3)cc2)ccc1OCCN(C)C
39.8 nM	COc1cc(NC(=O)c2ccc(-c3ccccc3C)cc2)ccc1OCCN(C(C)C)C(C)C
251 nM	CCN(CC)CCOc1ccc(NC(=O)c2ccc(-c3ccccc3)cc2)cc1C(C)O (stereo not given)
31.6 nM	COc1cc(NC(=O)c2ccc(-c3ccccc3)cc2)ccc1OCCN(C(C)C)C(C)C
251 nM	COc1cc(NC(=O)c2ccc(-c3cccc(C(F)(F)F)c3)cc2)ccc1OCCN(C(C)C)C(C)C

Ki	Compound
50.1 nM	COc1cc(NC(=O)c2ccc(-c3ccccc3)cc2)ccc1OCCN(C)Cc1ccccc1
5010 nM	COc1cc(NC(=O)c2cccc(-c3ccccc3)c2)ccc1OCCN(C(C)C)C(C)C
79.4 nM	COc1cc(N(C)C(=O)c2ccc(Cc3ccccc3)cc2)ccc1OCCN(C(C)C)C(C)C
20 nM	COc1cc(N(C)C(=O)c2ccc(-c3ccccc3)cc2)ccc1OCCN1CCCC1
> 10000 nM	COc1cc(NS(=O)(=O)c2ccc(-c3ccccc3)cc2)ccc1OCCN1CCCC1
15.8 nM	COc1cc(N(C)C(=O)c2ccc(-c3ccccc3)cc2)ccc1OCCN(C(C)C)C(C)C
79.4 nM	COc1cc(NC(=O)c2cccc(Oc3ccccc3)c2)ccc1OCCN(C(C)C)C(C)C
50.1 nM	CCc1cc(NC(=O)c2ccc(-c3ccccc3)cc2)ccc1OCCN(CC)CC
398 nM	COc1cc(N(C)C(=O)c2cccc(Oc3ccccc3)c2)ccc1OCCN(C(C)C)C(C)C
63.1 nM	Cc1cc(NC(=O)c2ccc(-c3ccccc3)cc2)ccc1OCCN(C(C)C)C(C)C
> 10000 nM	COc1cc(N(C)S(=O)(=O)c2ccc(-c3ccccc3)cc2)ccc1OCCN(C(C)C)C(C)C
> 6310 nM	COc1cc(NC(=O)c2ccc(Br)cc2)ccc1OCCN(C(C)C)C(C)C
31.6 nM	CCN(CC)CCOc1ccc(NC(=O)c2ccc(-c3ccccc3)cc2)cc1OC
200 nM	COc1cc(NC(=O)c2ccc(Oc3ccccc3)cc2)ccc1OCCN(C(C)C)C(C)C
20 nM	CCN(CC)CCOc1ccc(N(C)C(=O)c2ccc(-c3ccccc3)cc2)cc1OC
> 10000 nM	COc1cc(NC(=O)c2cccc(C(=O)c3ccccc3)c2)ccc1OCCN(C(C)C)C(C)C
158 nM	COc1cc(NC(=O)c2cccc(Cc3ccccc3)c2)ccc1OCCN(C(C)C)C(C)C
20 nM	CCN(CC)CCOc1ccc(N(C)C(=O)c2ccc(-c3ccc(C(F)(F)F)cc3)cc2)cc1OC

System: not listed separately
Assay: AUC in Sprague-Dawley rat
Assay type: ADME, organism-based
Conditions: plasma
Summary of the method: as §2

AUC	Compound
2.37 µM·h	CCN(CC)CCOc1ccc(N(C)C(=O)c2ccc(-c3ccc(C(F)(F)F)cc3)cc2)cc1OC

— ChEMBL document CHEMBL1149490, “SAR of biphenyl carboxamide ligands of the human melanin-concentrating hormone receptor 1 (MCH R1): discovery of antagonist SB-568849” (Bioorg Med Chem Lett, 2006)
